Assay outcomes from PubChem BioAssay.
The list is not random: actives were taken first. Their share in the collection is about 9.3%.
Ecoli WT expand = blocks growth of wild type E. coli BW25113. AID 710. growth inhibition, % at 100 µM. OD600 absorbance. hit rate 0.15% among 98,000;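 active = growth inhibition above about 50% at one test dose, limit read from the data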;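 also: growth measured after 20 h incubation at 37 °C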
D1 allo mod = D1 dopamine receptor (human) allosteric modulation; HEK293 D1, CRE-luciferase, dopamine EC30 potentiation; actives deviate in either direction; B-score at 10 µM; hit rate 5.9% among 58,000; AID 641;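 active = luminescence count or its row- and column-corrected plate score outside the 99.7% band of the plate's sample wells, on either side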
hDAT+cocaine = human DAT dopamine uptake with cocaine, either direction. Q01959. LLC-PK1 hDAT cells, [14C]-dopamine uptake with cocaine IC80; actives deviate in either direction. B-score at 10 µM. hit rate 1.3% among 110,000. AID 449768;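 active = Z score or B-score, a plate-position-corrected score, falls beyond the plate's 99.7% confidence bounds, in either direction; inactive = both scores lie inside the 99.7% bounds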
Target sequence (Q01959 whole entry, looked up): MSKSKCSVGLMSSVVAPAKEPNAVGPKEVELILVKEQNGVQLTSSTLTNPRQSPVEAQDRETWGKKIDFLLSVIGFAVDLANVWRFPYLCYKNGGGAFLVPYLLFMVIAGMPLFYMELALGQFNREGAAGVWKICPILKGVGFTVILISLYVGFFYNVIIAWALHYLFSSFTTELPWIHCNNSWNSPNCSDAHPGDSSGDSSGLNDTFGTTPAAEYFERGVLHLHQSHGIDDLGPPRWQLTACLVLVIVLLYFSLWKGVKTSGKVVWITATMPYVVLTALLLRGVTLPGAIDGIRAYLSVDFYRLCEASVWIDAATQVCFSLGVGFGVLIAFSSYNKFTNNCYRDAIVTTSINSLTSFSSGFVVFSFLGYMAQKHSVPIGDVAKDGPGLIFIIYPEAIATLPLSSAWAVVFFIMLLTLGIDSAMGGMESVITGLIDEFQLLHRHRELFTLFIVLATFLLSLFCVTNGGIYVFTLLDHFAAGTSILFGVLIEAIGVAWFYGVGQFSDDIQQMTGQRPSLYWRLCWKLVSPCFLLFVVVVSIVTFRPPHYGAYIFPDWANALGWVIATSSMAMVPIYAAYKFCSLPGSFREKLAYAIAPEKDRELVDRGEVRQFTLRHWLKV
PostGolgi ctrl = yeast control strain growth, post-Golgi counter-screen. efflux-deficient yeast background strain, growth absorbance A615, 16 h. hit rate 5% among 98,000. inhibition, % at 10 µM. AID 738
PostGolgi yeast = growth inhibition of a yeast mutant, post-Golgi transport screen; post-Golgi transport phenotypic cell assay; inhibition, % at 10 µM; hit rate 0.9% among 98,000; AID 739;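 also: yeast cells grown in 1536-well plates; yeast grown about 18 h at 30C before absorbance read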
tolC growth inh = blocks growth of E. coli BW25113 tolC mutant | OD615 | growth inhibition, % at 10 µM (by protocol) | hit rate 2.2% among 65,000 | AID 573;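 active = growth inhibition at or above a cutoff equal to the mean over every tested compound plus 3 SD, cut at about 60% in these data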;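 also: growth measured after 20 h incubation at 37 °C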
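test system = E. coli BW25113 ΔtolC::kan bacteria | medium = LB with kanamycin 50 µg/mL | signal = OD at 615 nm | schedule = 37 °C, 20 h exposure | evaluation = % inhibition of E. coli growth | compound dosing = one dose of 10 µM final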
Hits are given with their value; 0 = inactive; - = no result shown. Rule as the data show it, unless noted: active = inhibition above about 30%; inactive = the rest.

SMILES	Ecoli WT expand	D1 allo mod	hDAT+cocaine	PostGolgi ctrl	PostGolgi yeast	tolC growth inh
Cc1sc2nc(NCCO)[nH]c(=O)c2c1C	0	0	0	0	0	0
O=C(c1cc(C2CC2)on1)N1CCN(C(c2ccccc2)c2ccccc2)CC1	0	0	0	0	0	65
CC(C)(C)OC(=O)NCCc1nnc(SCc2ccc(Cl)cc2)o1	0	-	0	0	0	-
O=C(OCc1ccccc1)C1CCCN1C(=O)c1cccs1 (stereo not drawn)	0	0	0	0	0	0
CCOC(=O)CSc1nnc(SCCN2C(=O)c3ccccc3C2=O)s1	0	-	-	0	0	-
Cc1ccc(S(=O)(=O)N(CCC#N)CCN2CCCC2)cc1	0	0	0	30.2	0	0
COc1ccc2c(c1)CCc1c(C(=O)N3CCOCC3)noc1-2	0	0	0	0	0	0
CCCC[C@@H]1CCCO[C@@](C(=O)NCc2ccc(C)o2)(C(F)(F)F)C1	-	-	0	-	-	-
CN(C)CCNC=C(C(=O)Nc1ccc(Cl)cc1Cl)C(=O)Nc1ccc(Cl)cc1Cl	0	-	0	99	40	-
Cc1ccc(CC(=O)NCc2ccc3c(c2)OCO3)cc1	0	-	0	0	0	-
Cc1cc(C)c2c3c(cn2n1)c(=O)n(C)c(=O)n3C	-	-	0	-	-	-
CC1CCc2c(sc3ncnc(NCCCOC(C)C)c23)C1 (stereo not drawn)	0	-	0	32.3	0	-
COc1cccc(OC)c1C(=O)Nc1cc(Cl)ccc1N1CCOCC1	0	0	0	0	0	0
CO/N=C(/CS(=O)Cc1ccccc1Cl)c1ccc(Cl)cc1Cl (stereo not drawn)	0	-	0	30.5	0	-
COc1cc(C(=O)Nc2sc3c(c2C#N)CCN(C(C)=O)C3)cc(OC)c1OC	0	-	0	31	0	-
O=C(COC(=O)c1cccs1)c1ccc2c(c1)OCCO2	0	-3	0	0	0	0
S=C(N=Nc1ccccc1)NNc1ccccc1	-	0	0	-	-	0
Cc1ccc(N(CC(=O)NCc2cccs2)S(=O)(=O)c2cccs2)cc1	0	0	0	0	0	0
COc1ccc(S(=O)(=O)Nc2ccc3c(c2)OCO3)cc1C(=O)O	0	0	0	0	0	0
COc1ccc(C(C)=O)cc1CSc1nc2cc(Cl)ccc2o1	0	-	0	47	0	-
CC(C)(C)OC(=O)N[C@@H](Cc1ccccc1)[C@H](O)c1ccco1	-	-	0	-	-	-
CCOc1ccccc1C(=O)Nc1cc(Cl)ccc1O	0	-	0	86.9	0	100.0
Cc1ccccc1N1C(=O)C(Cl)=C(N2CCCCCC2)C1=O	0	0	0	40.4	0	0
O=C(NC1CCCC1)c1cnc2n(c1=O)CCS2	0	0	0	0	0	0
COc1ccccc1NC(=O)CSc1nc(O)cc(=O)[nH]1	0	0	0	0	0	0
SMILES	Ecoli WT expand	D1 allo mod	hDAT+cocaine	PostGolgi ctrl	PostGolgi yeast	tolC growth inh
O=C(Cn1c2c(c(-c3ccccc3)cc1=O)CCCC2)N1CCCCCC1	-	0	0	-	-	100.0
CCSc1nnc2c(n1)OC(c1ccc(C(=O)O)cc1)N(C(C)=O)c1ccccc1-2 (stereo not drawn)	0	0	0	0	0	0
O=C(COC(=O)CSCC(=O)N1CCCCC1)Nc1ccc(Cl)cc1	0	0	0	36	0	0
O=C(Nc1ccncc1)c1ccccc1F	0	0	0	42	0	0
O=C(CCSc1nnc2scc(-c3ccccc3)n12)Nc1nc(-c2ccccc2)ns1	0	0	0	0	0	65.3
Cc1sc2ncnc(Oc3ccc(-n4ccnc4)cc3)c2c1C	0	-	2.5	0	0	0
O=C(CSc1nnc(CNc2cccc(Cl)c2)o1)OC1CCCCC1	0	-	0	31	0	-
CCN(CC)CCNC(=O)c1cn(CC)c2ccc(S(=O)(=O)N(C)C)cc2c1=O	0	0	0	0	0	0
COc1ccccc1-c1c(C(F)(F)F)oc2cc(OC(=O)c3ccccc3[N+](=O)[O-])ccc2c1=O	0	-	0	31	0	-
CCN(CC)C(=O)CC(c1ccc(N(C)C)cc1)c1c(O)cc(OC)cc1OC (stereo not drawn)	-	-	0	-	-	-
C[C@]12CC[C@H]3C(=CCc4cc(O)ccc43)[C@@H]1CCC2=O	-	-	0	-	-	-
Cc1nc2c(C)cccn2c1/C(O)=C1\C(=O)C(=O)N(CCN2CCOCC2)C1c1cccs1 (stereo not drawn)	0	-	0	0	0	-
CCOC(=O)C(NC(C)=O)(N1CCOCC1)C(F)(F)F (stereo not drawn)	0	0	1.83	0	0	0
CCN1C(=O)c2cccc3c(NC(=O)c4ccc(S(=O)(=O)N5CCOCC5)cc4)ccc1c23	0	0	3.7	0	0	0
Cc1cc(NC(=O)NC(=O)c2ccc(F)cc2F)n[nH]1	0	-3.3	0	0	0	0
Nc1c(S(=O)(=O)c2ccccc2)c2nc3ccccc3nc2n1/N=C/c1ccco1	0	-	0	0	0	0
Cc1ncoc1C(=O)Nc1cccc(Cl)c1C	0	0	0	0	0	0
CCCCC(NC(C)=O)c1nc2ccccc2n1CCCC (stereo not drawn)	0	0	-	0	0	0
O=C(NC12CC3CC(CC(C3)C1)C2)c1cncc(O)c1	0	0	0	0	0	0
COc1ccc(-c2noc(CCC(=O)NCCN3CCN(c4ccccc4F)CC3)n2)cc1	0	-2.8	0	0	0	0
CCNC(=S)N1CCC(c2nc3ccccc3s2)CC1	0	-	0	44.5	0	-
CCCOC1(NC(=O)c2ccccc2)C(C)=CC(=O)C=C1C	0	-3.2	0	0	0	0
CCOC(=O)Cc1c(C)nc2c(-c3ccc(Cl)cc3)c[nH]n2c1=O	0	0	-	0	0	98.7
O=C(Cn1nc(Cl)nc1Cl)c1ccc2c(c1)OCCO2	61	0	0	0	0	0
Cc1sc2ncnc(NCCCn3ccnc3)c2c1C	0	0	0	0	0	0
SMILES	Ecoli WT expand	D1 allo mod	hDAT+cocaine	PostGolgi ctrl	PostGolgi yeast	tolC growth inh
Cc1nn(-c2ccccc2)c2c1C1(C(=O)N3c4c(cccc41)C(C)CC3(C)C)C(C#N)=C(N)O2 (stereo not drawn)	0	-	0	0	0	-
COc1cccc(-c2cc(C(=O)N3CCc4ccccc4C3)no2)c1	0	0	0	0	0	90
Nc1c(C(=O)c2ccccc2)oc2ccccc12	0	-	0	0	0	-
Cc1cc(=O)oc(C)c1C(=O)OCC(=O)c1ccc(Cl)cc1	0	-	0	0	0	-
CCC(=O)O[C@]1(C(=O)SCF)[C@H](C)C[C@H]2[C@@H]3C[C@H](F)C4=CC(=O)C=C[C@]4(C)[C@@]3(F)[C@@H](O)C[C@@]21C	-	-	0	-	-	-
Cc1cccc(OCCNc2cc(N3CCOCC3)ccc2[N+](=O)[O-])c1	0	-	0	66	0	-
Cc1ccc(-c2nc3ncccc3o2)cc1NC(=O)c1cc2ccccc2o1	0	0	0	0	0	0
CCC(=O)Nc1cc2c(cc1C(C)=O)OCCO2	0	0	0	0	0	0
CC(C)(C)OC(=O)CN1C(=O)C(Sc2n[nH]c(-c3ccccc3)n2)CCc2ccccc21 (stereo not drawn)	0	-	0	0	0	-
CC(C)CSc1nc2c(=O)[nH][nH]c(=O)c2n1Cc1ccccc1	-	-	0	-	-	-
